The target in data set [1] is T1, Neuropeptide Y receptor type 1 (Homo sapiens, UniProt P25929).
T1 sequence (P25929 whole entry): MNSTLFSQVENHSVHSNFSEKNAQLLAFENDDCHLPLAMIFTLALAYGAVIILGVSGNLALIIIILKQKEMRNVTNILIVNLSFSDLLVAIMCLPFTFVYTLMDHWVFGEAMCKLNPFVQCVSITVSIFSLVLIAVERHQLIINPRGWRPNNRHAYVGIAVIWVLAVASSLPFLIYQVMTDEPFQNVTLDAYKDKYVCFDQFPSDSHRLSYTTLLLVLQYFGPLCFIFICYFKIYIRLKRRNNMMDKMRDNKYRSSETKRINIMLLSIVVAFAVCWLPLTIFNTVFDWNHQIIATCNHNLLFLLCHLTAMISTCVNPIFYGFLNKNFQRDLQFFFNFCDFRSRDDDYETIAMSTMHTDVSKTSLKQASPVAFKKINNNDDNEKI
The data set can be described thus: Displacement of [125]peptide YY from human recombinant Y1 receptor expressed in CHO cells. It is filed as cell-based.

Data set [2] in a line: Oral bioavailability in Sprague-Dawley rat at 5 mg/kg, po. It is filed as ADME, organism-based. The following applies: in vivo. In outline:
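Male Sprague–Dawley rats received 5 mg/kg orally as a methocel suspension. F was calculated from the normalised AUC against the iv (1 mg/kg) dose.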

A short description of data set [3]: Ratio of drug level in […] plasma in Sprague-Dawley rat at 1 mg/kg, iv after 5 mins. The following applies: in vivo.
Data set [4] in a line: Ratio of drug level in […] plasma in Sprague-Dawley rat at 1 mg/kg, iv after 5 mins. It is filed as ADME, organism-based. Further details: dose 1 mg/kg, route intravenous. In outline:
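Brain penetration was assessed in male Sprague–Dawley rats dosed iv at 1 mg/kg in DMSO/PEG400/H2O 5:50:45 solution. The partition ratio was measured 5 min after dosing.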

Data set [5] in a line: Plasma clearance in Sprague-Dawley rat at 1 mg/kg, iv. Format: ADME, organism-based. Further details: dose 1 mg/kg, route intravenous. In outline:
(§1)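 Male Sprague–Dawley rats given 1 mg/kg iv as a solution in DMSO/PEG400/H2O 5:50:45. Clearance, half-life, volume of distribution and AUC were derived from the post-dose profile.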

The nature of data set [6]: Half life in Sprague-Dawley rat at 1 mg/kg, iv. Format: ADME, organism-based. Further details: dose 1 mg/kg, route intravenous. The following applies: in vivo. Put shortly:
as §1

As to `CCN1CCCC1CNC(=O)c1cc(Oc2ccc(Cl)cc2)c2c(c1)c1ccccc1n2C[C@@H]1CCNC[C@H]1F` (stereo partly specified), the concentration for half-maximal inhibition (IC50) in data set [1] came to 0.263 µM.
On the same count and under the same terms, the figure for `CN(C)C(=O)c1cc(Oc2ccc(Cl)cc2)c2c(c1)c1ccccc1n2C[C@@H]1CCNC[C@H]1F` is 12 µM.
Still for that read-out and setting: next, `CN1CCN(C(=O)c2cc(Oc3ccc(Cl)cc3)c3c(c2)c2ccccc2n3C[C@@H]2CCNC[C@@H]2F)CC1`: 0.051 µM.
Same read-out and setting: next, `O=C(c1cc(Oc2ccc(Cl)cc2)c2c(c1)c1ccccc1n2C[C@@H]1CCNC[C@H]1F)N1CCN(C2CC2)CC1`: 0.871 µM.
Take `CN1CCN(C(=O)c2cc(Oc3ccc(Cl)cc3)c3c(c2)c2ccccc2n3CC2CCNCC2)CC1`: the IC50 in data set [1] worked out at 0.016 µM. In addition, the bioavailability in data set [2] worked out at 0%. Moreover, the Ratio in data set [3] turned out to be 0.12.
Turning to `CN(C)C1CCN(C(=O)c2cc(Oc3ccc(Cl)cc3)c3c(c2)c2ccccc2n3C[C@@H]2CCNC[C@H]2F)C1` (stereo partly specified), the half-maximal inhibitory concentration (IC50) in data set [1] was 0.467 µM.
Still for that read-out and setting: next, `CN(C)CCN(C)C(=O)c1cc(Oc2ccc(Cl)cc2)c2c(c1)c1ccccc1n2C[C@@H]1CCNC[C@H]1F`: 0.191 µM; `CN1CCN(C(=O)c2cc(Oc3ccc(Cl)cc3)c3c(c2)c2ccccc2n3CC2CCCNC2)CC1` (stereo unspecified): 0.107 µM; `O=C(c1cc(Oc2ccc(Cl)cc2)c2c(c1)c1ccccc1n2C[C@@H]1CCNC[C@@H]1F)N1CCn2ccnc2C1`: 1.91 µM.
Consider `O=C(c1cc(Oc2ccc(Cl)cc2)c2c(c1)c1ccccc1n2C[C@@H]1CCNC[C@@H]1F)N1CCN(CC(F)(F)F)CC1`, for which the IC50 in data set [1] came to 9.77 µM.
Regarding `CN1CCC(Cn2c3ccccc3c3cc(C(=O)N4CCN(C)CC4)cc(Oc4ccc(Cl)cc4)c32)CC1`, the IC50 in data set [1] amounted to 0.011 µM. In addition, in data set [4], the blood plasma ratio at 5 min was 0.8.
`O=C(c1cc(Oc2ccc(Cl)cc2)c2c(c1)c1ccccc1n2C[C@@H]1CCNC[C@@H]1F)N1CCc2nc[nH]c2C1`: the IC50 in data set [1] is 2.88 µM.
For `CN1CCN(C(=O)c2cc(Oc3ccc(Cl)cc3)c3c(c2)c2ccccc2n3C[C@@H]2CCN(C3CC3)C[C@@H]2F)CC1`, the IC50 in data set [1] was 0.186 µM.
On the same count and under the same terms, next, `CN1CCN(C(=O)c2cc(Oc3ccc(Cl)cc3)c3c(c2)c2ccccc2n3C[C@@H]2CCNC[C@H]2F)CC1`: 0.053 µM; `O=C(c1cc(Oc2ccc(Cl)cc2)c2c(c1)c1ccccc1n2C[C@@H]1CCNC[C@@H]1F)N1CCN(CCO)CC1`: 0.832 µM.
For the compound `CN1CCCC1CCNC(=O)c1cc(Oc2ccc(Cl)cc2)c2c(c1)c1ccccc1n2C[C@@H]1CCNC[C@H]1F` (stereo partly specified), in data set [1], the 50% inhibitory concentration (IC50) was found to be 1.86 µM.
Still for that read-out and setting: the figure for `CN(C)CCNC(=O)c1cc(Oc2ccc(Cl)cc2)c2c(c1)c1ccccc1n2C[C@@H]1CCNC[C@H]1F` is 0.05 µM; for `CN1CCN(C(=O)c2cc(Oc3ccc(Cl)cc3)c3c(c2)c2ccccc2n3CC2=C(F)CNCC2)CC1` it is 0.043 µM; for `CN1CCN(C(=O)c2cc(Oc3ccc(Cl)cc3)c3c(c2)c2ccccc2n3CCCN2CCCCC2)CC1` it is 0.05 µM.
Still for that read-out and setting: next, `O=C(c1cc(Oc2ccc(Cl)cc2)c2c(c1)c1ccccc1n2C[C@@H]1CCNC[C@@H]1F)N1CCC(O)CC1`: 7.76 µM.
With `CN1CCN(C(=O)c2cc(Oc3ccc(Cl)cc3)c3c(c2)c2ccccc2n3C[C@@H]2CCN(C)C[C@H]2F)CC1`, in data set [1], the IC50 is 0.095 µM. The blood plasma ratio at 5 min in data set [4] amounted to 8.2.
Turning to `CN1CCN(C(=O)c2cc(Oc3ccc(Cl)cc3)c3c(c2)c2ccccc2n3C[C@@H]2CCN(C)C[C@@H]2F)CC1`, the IC50 in data set [1] stood at 0.028 µM. Further, the bioavailability in data set [2] stood at 19%. Also, the blood plasma ratio at 5 min in data set [4] turned out to be 4.2. Further, the clearance in data set [5] is 15 mL/min/kg. Also, the half-life in data set [6] is 11 h.
Turning to `CN1CCN(C(=O)c2cc(Oc3ccc(Cl)cc3)c3c(c2)c2ccccc2n3CC2CCN(CC(=O)N(C)C)CC2)CC1`, in data set [1], the IC50 is 0.014 µM.
